RBBP9 inh = blocks human serine hydrolase RBBP9; inhibition, % at 7.94 µM; O75884; recombinant RBBP9, FP-Rh probe fluorescence polarization; actives 0.2% (n = 220,000); AID 1515;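 active means inhibition above the campaign mean of all tested compounds plus 3 SD, cut at about 14% in these data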
Target sequence (O75884 whole entry, looked up): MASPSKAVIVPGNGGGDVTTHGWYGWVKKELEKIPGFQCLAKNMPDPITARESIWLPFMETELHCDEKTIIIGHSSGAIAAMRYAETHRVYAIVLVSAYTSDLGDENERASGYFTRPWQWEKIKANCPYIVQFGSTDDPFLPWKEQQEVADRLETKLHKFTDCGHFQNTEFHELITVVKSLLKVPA
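Controls: DMSO-treated enzyme wells and wells lacking RBBP9 | Material: RBBP9 protein | Technique: Fluorescence polarization | Replication: Single well per compound, no replicates | Buffer or medium: Tris-NaCl-Pluronic buffer, pH 8.0 | Timing: 30 min compound preincubation, 45 min probe labeling, 25 °C | Read-out basis: Percent inhibition from mP, scaled between DMSO and no-protein wells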
NCF1 inh = p47phox (human) inhibition | P14598 | p47phox/p22phox peptide binding, fluorescence polarization, 2 h | inhibition, % at 24.7 µM | actives 0.53% (n = 220,000);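 active means inhibition above about 30%, limit read from the data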
Cl transport mod = modulators of human KCC2 chloride dependent transport; KCC2 cells, thallium flux FluoZin-2 fluorescence; actives 2.2% (n = 190,000); Q9H2X9; B-score of Tl+ flux slope (higher = more flux/activation; lower = inhibition) at 10 µM;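 active means thallium flux slope and its plate-corrected score both differing from the plate sample mean at a set confidence after two filtering rounds, in either direction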;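 further: slope of fluorescence scaled to starting intensity during 10 to 20 s after thallium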
14-3-3 Bad PPI = disrupts binding of bovine 14-3-3 zeta to phospho-Bad peptide. inhibition, % at 21.7 µM. P63103. actives 0.71% (n = 220,000). TR-FRET 14-3-3zeta/Dy647-pBad peptide displacement, 1 h;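 active means inhibition above about 70%, limit read from the data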
Target sequence (P63103 whole entry, looked up): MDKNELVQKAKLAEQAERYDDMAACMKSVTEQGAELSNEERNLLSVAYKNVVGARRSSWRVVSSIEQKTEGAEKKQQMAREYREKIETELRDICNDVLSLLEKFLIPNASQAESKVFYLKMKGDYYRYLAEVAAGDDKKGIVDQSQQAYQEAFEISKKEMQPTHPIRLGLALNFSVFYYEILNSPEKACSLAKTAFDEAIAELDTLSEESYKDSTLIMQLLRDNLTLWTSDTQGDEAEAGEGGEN
ROMK mod = modulates human ROMK potassium channel activity. actives 2% (n = 130,000). Tet-inducible ROMK, thallium flux fluorescence; actives lie on both sides. B-score at 10 µM. P48048;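 active means signal ratio slope over the read window, or its plate-corrected B-score, at least 3 SD from the plate mean, either direction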;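 further: B-score of the F/F0 ratio slope over 7 to 12 s after thallium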
WT yeast gro inh = growth inhibition of WT yeast, mitochondrial fusion screen. actives 2.1% (n = 190,000). mitochondrial fusion phenotypic screen, WT strain. inhibition, % at 10 µM; in the data active means inhibition above about 58%; tested in S. cerevisiae
Large screens that a line does not name were inactive; [ ] = another dose, or the depositor's remark. Sampled rows, rich in hits. Any-hit rate of the full collection: about 5.8%.

COc1ccccc1N(CC(O)COc1c(C)cc(C)cc1C)S(=O)(=O)c1ccccc1 (centres undefined)	WT yeast gro inh 61
CCOC(=O)c1c(-c2cccs2)csc1NC(=O)C(C)(C)C	WT yeast gro inh 60 (no result: Cl transport mod, ROMK mod)
CCNC(=S)N/N=C/c1c(Cl)cccc1Cl	Cl transport mod 9.3
Cc1ccc([N+](=O)[O-])cc1N/C=C1\CCCCC1=O	none
Cc1oc(S(=O)(=O)N2CCCCC2)cc1NC(=O)Nc1ccc(Cl)cc1	none (no result: ROMK mod, WT yeast gro inh)
Brc1ccc(CN2CCN(c3ccccn3)CC2)s1	14-3-3 Bad PPI 85
Cc1ccc2c(Cl)cc(Cl)c(OCC(=O)NCCc3ccccn3)c2n1	none
Cc1onc(-c2c(Cl)cccc2Cl)c1C(N)=S	none
CCN(CC)C(=O)CSc1nc2cc3c(cc2c(=O)n1CCCCCC(=O)NCc1ccc(OC)cc1)OCO3	none
O=C(Cc1cccs1)N=Nc1c(O)[nH]c2ccccc12	none (no result: ROMK mod, WT yeast gro inh)
C/C(=N\NC(=O)c1ccco1)c1cc2ccccc2o1	none
COc1ccc(OC)c2sc(NC(=O)c3ccc(Br)s3)nc12	Cl transport mod 6.1 (no result: ROMK mod)
Cc1cc(=O)oc2cc(OCC(=O)c3ccc4c(c3)NC(=O)CO4)ccc12	NCF1 inh 37, 14-3-3 Bad PPI 71
Cc1ccc(OCC(=O)NNC(=O)C(=O)NC(C)(C)C)cc1	Cl transport mod 13 (no result: ROMK mod)
CC1CCN(c2ccccc2NC(=S)NC(=O)c2ccco2)CC1	Cl transport mod 15 (no result: NCF1 inh, 14-3-3 Bad PPI, ROMK mod, WT yeast gro inh)
CC(=O)Nc1nc(C)c(CCC2OCCO2)c(=O)[nH]1	none (no result: WT yeast gro inh)
O=C(CCS(=O)(=O)c1cccs1)Nc1ccc(C(=O)NC2CCN(Cc3ccccc3)CC2)cc1	none
O=C(Nc1ccc(-c2csc(Nc3ccccc3)n2)cc1)c1cc([N+](=O)[O-])cc(C(F)(F)F)c1	NCF1 inh 35 (no result: RBBP9 inh, ROMK mod, WT yeast gro inh)
CC1CCN(CCCCOc2ccccc2-c2ccccc2)CC1	none (no result: ROMK mod)
COCCNC(=O)c1onc(CSc2cc(C)ccc2C)c1C(=O)O	14-3-3 Bad PPI 78
CCOc1cc(NC(=O)C2CCCO2)c(OCC)cc1NC(C)=O (centres undefined)	NCF1 inh 103 (no result: ROMK mod)
Cc1cc(NC(=O)c2ccc(Cl)cc2)no1	NCF1 inh 48
Cc1oc(-c2ccc(Cl)cc2)[n+]([O-])c1C	14-3-3 Bad PPI 83.8 (no result: ROMK mod)
CCN1C(=O)CC(NCc2ccc(S(N)(=O)=O)cc2)C1=O (centres undefined)	none (no result: ROMK mod, WT yeast gro inh)
COc1ccccc1C(c1nnnn1Cc1ccccc1)N1CCN(C2CCCC2)CC1 (centres undefined)	none (no result: Cl transport mod, ROMK mod)
C=CCN(CC(=O)O)S(=O)(=O)c1ccccc1C(F)(F)F	none
O/N=C/c1ccc(OCc2ccccc2)c(Br)c1	none (no result: ROMK mod)
CC(=O)OCC1=C(C(=O)O)N2C(=O)C(NC(=O)c3ccc(COc4cccc(Cl)c4Cl)o3)C2SC1 (centres undefined)	none
CCOc1ccc(-c2nnc3sc(-c4ccccc4OC)nn23)cc1	ROMK mod 3.3 (no result: NCF1 inh, 14-3-3 Bad PPI, WT yeast gro inh)
COc1ccc(-c2csc3nc(C)nc(N4CCN(c5ccc(C(C)=O)cc5)CC4)c23)cc1OC	none
Cc1ccc(CN2CCN(Cc3ccccc3C(F)(F)F)CC2)cc1	14-3-3 Bad PPI 81
O=C(Nc1ccccc1Cl)C1CCCN(S(=O)(=O)c2ccc(F)cc2)C1 (centres undefined)	14-3-3 Bad PPI 77 (no result: Cl transport mod)
O=C(CSc1nnc(SCc2cccc3ccccc23)s1)N=Nc1c(O)[nH]c2ccccc12	NCF1 inh 32 (no result: ROMK mod)
C/C(=N\Nc1nc2ccccc2[nH]1)c1ccc2c(c1)OCCO2	none
COc1ccc(/C=C/C(=O)N2CCN(c3ccccn3)CC2)c2ccccc12	WT yeast gro inh 62.4
CCOC(=O)c1cc(-c2ccc(C#N)cc2)nc2c1c(C)nn2CCC#N	none
CCOC(=O)c1c(-c2ccccc2)csc1NC(=O)CCN1C(=O)c2ccccc2C1=O	none (no result: ROMK mod)
O=C(Cc1ccccc1)Nc1nc2ccccc2s1	none (no result: ROMK mod)
CC1CN(S(=O)(=O)c2ccc(C(=O)Nc3nnc(-c4ccc5c(c4)CCCC5)o3)cc2)CC(C)O1 (centres undefined)	Cl transport mod 7.9 (no result: ROMK mod)
C/C(CC(=O)Nc1cccnc1)=N\NC(=O)C(=O)Nc1cccc(C)c1	none
CC(C)(C)c1ccc(C(=O)N/N=C/c2ccc(OCCCF)cc2)cc1	none
CCOc1ccc(/C=C/C(=O)c2cc(Br)ccc(=O)c2O)cc1	Cl transport mod 31
COc1ccc(-c2nn(-c3ccccc3)cc2C(=O)O)cc1OC	none
CCOC(=O)C(=O)Nc1ccc(S(=O)(=O)N2CCOCC2)cc1OC	none (no result: ROMK mod)
COc1cccc(C(=O)N2CCN(Cc3cc(Br)ccc3OC)CC2)c1	14-3-3 Bad PPI 72 (no result: ROMK mod)
Cc1ccc(C(C(=O)Nc2ccc3c(c2)OCO3)N(C)C(=O)/C=C\c2ccc3c(c2)OCO3)cc1 (centres undefined)	none
CC(=O)c1csc(COc2ccc(Cl)cc2)n1	none (no result: ROMK mod, WT yeast gro inh)
COc1ccccc1NC(=O)CNc1ccc(F)c(Cl)c1	none (no result: ROMK mod)
C/C=C(/C)C(=O)Nc1cccc(C2=NOC3(C2)C[C@H](C(N)=O)N(C(=O)c2ccc(Cl)cc2)C3)c1 (some centres undefined)	NCF1 inh 42.3 (no result: RBBP9 inh, ROMK mod, WT yeast gro inh)
N/N=C(/Cc1nc2ccccc2[nH]1)c1ccc([N+](=O)[O-])cc1	WT yeast gro inh 90.1
Cc1ccc(CNc2nc(N)c([N+](=O)[O-])c(NCCO)n2)cc1	none (no result: ROMK mod, WT yeast gro inh)
CC1(C)Cc2c(ccc3ccccc23)/C(=C/C(=O)N2CCCCC2)N1	14-3-3 Bad PPI 71 (no result: ROMK mod)
CNC(=O)c1nnn(Cc2ccccc2)c1NC(=O)C(F)(F)F	14-3-3 Bad PPI 77 (no result: Cl transport mod)
CCOc1ccc(NC(=O)CCN2CCN(S(=O)(=O)c3ccc(OC)cc3)CC2)cc1	none (no result: Cl transport mod)
Cc1ccccc1OCCCN1CCCC1	14-3-3 Bad PPI 76 (no result: ROMK mod)
COc1cc([N+](=O)[O-])ccc1NC(=O)COC(=O)c1ccc(NC(N)=O)cc1	none (no result: ROMK mod, WT yeast gro inh)
Cn1c(Cc2ccccc2)nnc1SCC(=O)N1CCOCC1	NCF1 inh 83
C/C(=N\NC(N)=S)c1ccc(-n2ccnc2)cc1	none (no result: ROMK mod, WT yeast gro inh)
O=C(Nc1cc(S(=O)(=O)N2CCCCC2)ccc1N1CCOCC1)c1cc(=O)[nH]c2ccccc12	none (no result: ROMK mod, WT yeast gro inh)
S=C(Nc1cccc(Cl)c1Cl)N1CCC2(CC1)OCCO2	none
Cn1nc(C(C)(C)C)c(NC(=O)c2cccs2)c1C(C)(C)C	none (no result: ROMK mod, WT yeast gro inh)
CCN1CCN(Cc2ccc(NC(=O)c3ccc(C)c(NC(=O)C(=O)c4c[nH]c5ccccc45)c3)cc2C(F)(F)F)CC1	NCF1 inh 59 (no result: RBBP9 inh, ROMK mod, WT yeast gro inh)
Cc1cc(NC(=O)CSc2nnc(-c3ccncc3)n2-c2ccc(F)cc2)no1	none
CCCCNC(=S)N/N=C/C1=CCC2CC1C2(C)C (centres undefined)	WT yeast gro inh 70
CCc1ccccc1NC(=S)N(Cc1ccco1)C(C)c1cccs1 (centres undefined)	WT yeast gro inh 76
Cn1c(=S)[nH]c2scc(-c3cccs3)c2c1=O	Cl transport mod 59, ROMK mod 4
Clc1ccc(/C=N/N2CCN(Cc3ccccc3Cl)CC2)cc1	WT yeast gro inh 66
COc1ccc(-c2nnc(-c3cc4c(ccc5ccccc54)oc3=O)o2)cc1	NCF1 inh 32, 14-3-3 Bad PPI 72 (no result: ROMK mod)

Screening results from PubChem BioAssay.
